Source: the array DNA melting data of Ke et al. (doi:10.1101/2024.01.08.574731)

Key:
[1] = folding enthalpy; higher = less favourable; fluorescence melt of hairpins on a sequencing array, two-state fit; conditions: sodium 0.088 M
In short: (§1)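 Cy3 fluorescence of library hairpins on a sequenced MiSeq flow cell, with annealed Cy3 and quencher oligos, was imaged in 50 mM Na-HEPES pH 8.0, 25 mM NaCl in 2.5 °C steps up to 60 °C. Signals were normalised to pre-quench Cy3 and to control variants. Melting temperature and folding enthalpy came from bootstrapped two-state fits, inverse-variance combined over four replicates. Fitted temperatures were raised by 9.35 °C to match UV melts.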

[2] = melting temperature; fluorescence melt of hairpins on a sequencing array, two-state fit, raised by 9.35 °C to match UV melts; conditions: sodium 0.088 M
In short: as §1

| Sequence | folding enthalpy [1] | Tm [2] |
| --- | --- | --- |
| GGACCCGAAAGGGCTCC ((((((....))).))) | -23.1 kcal/mol | 58.6 °C |
| GATCGGCCGTCCGATC ((((((....)))))) | -39.7 kcal/mol | 58.3 °C |
| GATGTTGGAAACAGTATC (((..((....))..))) | -10.2 kcal/mol | 27 °C |
| GACTCGGAAACGAGTC ((((((....)))))) | -32.8 kcal/mol | 66.4 °C |
| GCGACTGGAAACAGCCAC (.(.(((....))).).) | -12.2 kcal/mol | 27.7 °C |
| GCGGAATCGAAAGATCGC (((..(((....)))))) | -25.8 kcal/mol | 45.5 °C |
| GCGACACCTCGC ((((....)))) | -29.5 kcal/mol | 51.3 °C |
| GCCGGCGCGAAAGCGGGC (((..(((....)))))) | -14.4 kcal/mol | 63 °C |
| GCTGAGCGAAAGCGCCGC ((.(.((....)).).)) | -15.2 kcal/mol | 50.5 °C |
| GTACTGCGAAAGCAATAC (((.(((....))).))) | -21.6 kcal/mol | 37.4 °C |
| GCACTTGGAAACAGGTGC ((((.((....)).)))) | -48.4 kcal/mol | 51.7 °C |
| GTTTAAGCGAAAGCTAAC (((..(((....)))))) | -11.8 kcal/mol | 32 °C |
| GATCCTCGTTAGGATC ((((((....)))))) | -39.1 kcal/mol | 51.7 °C |
| GATTAAGGAAACTTGATC (((.(((....))).))) | -26.6 kcal/mol | 30.3 °C |
| GATACGGGAAACTGTATC (((((.(....).))))) | -37.1 kcal/mol | 43.8 °C |
| GATCCTCAAGAGGATC ((((((....)))))) | -38 kcal/mol | 53.4 °C |
| GCGCCCGAAAGGGAACGC ((((((....)))..))) | -33.4 kcal/mol | 54.7 °C |
| CGCAGGCGGAAACGCGCG (((..(((....)))))) | -23 kcal/mol | 56.2 °C |
| GATCTAACGGTAGATC ((((((....)))))) | -38.4 kcal/mol | 40.5 °C |
| GGGGCAGGAAACTGTCCC (((.(((....))).))) | -39.4 kcal/mol | 61.3 °C |
| GGTTCCGGAAACAGAACC (((((.(....).))))) | -35.7 kcal/mol | 41.1 °C |
| GGTCAAGGAAACCTGACC (((((.(....).))))) | -30.5 kcal/mol | 46.5 °C |
| GCACTCGAAAGAGGATGC ((((((....)))..))) | -22.4 kcal/mol | 40.1 °C |

| Sequence | folding enthalpy [1] | Tm [2] |
| --- | --- | --- |
| GGTCCAGGAAACCGAACC (((.(.(....).).))) | -10 kcal/mol | 25.7 °C |
| GCCGTTGGAAACGACGGC (((((.(....).))))) | -38 kcal/mol | 66.1 °C |
| GATAACGGAAACGCTATC ((((.((....)).)))) | -29.5 kcal/mol | 34.4 °C |
| CTCCGGAAACGGAG (((((....))))) | -24 kcal/mol | 55.1 °C |
| GTGTTCGGAAACGGATAC ((.(.((....)).).)) | -25.8 kcal/mol | 33.6 °C |
| GATATTGGAAACGATATC (((((.(....).))))) | -33 kcal/mol | 36.2 °C |
| GTGTTCGGAAACGAACGC (.(((((....))))).) | -30.3 kcal/mol | 59.6 °C |
| GAGTGCGAAAGCATACTC ((((((....)))..))) | -17.5 kcal/mol | 43.1 °C |
| GATCATAGGCATGATC ((((((....)))))) | -32.4 kcal/mol | 48.5 °C |
| CGCGGAACCGTCCGCG ((((((....)))))) | -31.9 kcal/mol | 68.4 °C |
| GACTCTGGAAACAGAGCC (.(((((....))))).) | -18.3 kcal/mol | 43 °C |
| GATCACACCCGTGATC ((((((....)))))) | -35.2 kcal/mol | 57.8 °C |
| GAGACGACGAAAGTCCTC (((..(((....)))))) | -16.7 kcal/mol | 26.8 °C |
| TAGACGAAAGTCTA (((((....))))) | -15.3 kcal/mol | 50.9 °C |
| GTCGCACCGAAAGGTGAC (((..(((....)))))) | -8.3 kcal/mol | 35 °C |
| GGTTGTGGAAACACAGCC ((.((((....)))).)) | -42.4 kcal/mol | 52.1 °C |
| GCTTCCGAAAGGAAAAGC ((((((....)))..))) | -17.6 kcal/mol | 49.7 °C |
| GCTCCGTCGAAAGACAGC (((..(((....)))))) | -15 kcal/mol | 32.4 °C |
| GTAGACGAAAGTCGTAC ((((((....))).))) | -23.6 kcal/mol | 49.9 °C |
| GTTAGCGAAAGCTCTAAC ((((((....)))..))) | -8.83 kcal/mol | 25.6 °C |
| GTCTACCGAAAGGTGGAC (((.(((....))).))) | -41.5 kcal/mol | 60.6 °C |
| GTTCCCCGAAAGGGAAAC (((.(((....))).))) | -19.3 kcal/mol | 46.5 °C |
| GTGTACCGAAAGGTCCAC (((.(((....))).))) | -31 kcal/mol | 48.1 °C |

| Sequence | folding enthalpy [1] | Tm [2] |
| --- | --- | --- |
| GGAGGAGGAAACCCCTCC (((((.(....).))))) | -26.7 kcal/mol | 48.1 °C |
| GTGCCAGGAAACTGGTAC ((.((((....)))).)) | -29.9 kcal/mol | 53.8 °C |
| GTGGACGGAAACATCCAC (((((.(....).))))) | -31.8 kcal/mol | 43.6 °C |
| GGATGAGCGAAAGCTTCC (((..(((....)))))) | -11.4 kcal/mol | 39.4 °C |
| GTGTTTGGAAACAAACGC (.(((((....))))).) | -32.3 kcal/mol | 51 °C |
| GATCTCTGTAGAGATC ((((((....)))))) | -44.1 kcal/mol | 56.5 °C |
| GTTGTCCCGAAAGGGAAC (((..(((....)))))) | -20.7 kcal/mol | 50.4 °C |
| GACACGGGAAACCGTATC ((.((((....)))).)) | -14.5 kcal/mol | 35.2 °C |
| GCAGTGCGAAAGCAAAGC ((..(((....)))..)) | -13.3 kcal/mol | 51.3 °C |
| CATGTGAAAACATG (((((....))))) | -23.3 kcal/mol | 47.2 °C |
| GACATAGGAAACTGTGTC ((((.((....)).)))) | -40.5 kcal/mol | 44.4 °C |
| GGGTGTGGAAACACGCCC (((.(((....))).))) | -39.6 kcal/mol | 62.5 °C |
| GCTAACGAAAGTTGAAGC ((((((....)))..))) | -15.2 kcal/mol | 34.6 °C |
| GATCCGGCAGCGGATC ((((((....)))))) | -37.8 kcal/mol | 59.4 °C |
| GACCCCGAAAGGGGGGTC ((((((....)))..))) | -13.3 kcal/mol | 67.4 °C |
| GATCCTGGTAGGATC ((((((...)))))) | -32.6 kcal/mol | 54.6 °C |
| GCTCCAGGAAACCGGAGC (((((.(....).))))) | -40.5 kcal/mol | 54.3 °C |
| GAAAATCCGAAAGGATTC (((..(((....)))))) | -11.8 kcal/mol | 33.4 °C |
| GATCCTCTAAGGATC ((((((...)))))) | -33.3 kcal/mol | 54.3 °C |
| GATCCTTCCAAGGATC ((((((....)))))) | -47 kcal/mol | 55.3 °C |
| GAAACCGAAAGGTCTTC ((((((....))).))) | -19.4 kcal/mol | 40.4 °C |
| GAGCGTGCGAAAGCACTC (((..(((....)))))) | -5.83 kcal/mol | 26.9 °C |
| GGAGGCCGAAAGGCTCC (((.(((....)))))) | -21.1 kcal/mol | 57.2 °C |

| Sequence | folding enthalpy [1] | Tm [2] |
| --- | --- | --- |
| GATCCGGCGGCGGATC ((((((....)))))) | -41.5 kcal/mol | 58.7 °C |
| GAGTATCCGAAAGGACTC (((..(((....)))))) | -14.2 kcal/mol | 29.2 °C |
| GCTCGCGAAAGCGACAGC ((((((....)))..))) | -10.7 kcal/mol | 47.5 °C |
| GTCTCCGAAAGGAAGGAC ((((((....)))..))) | -16.5 kcal/mol | 36.2 °C |
| GACCCGGGAAACCGGACC (..((((....))))..) | -10.3 kcal/mol | 30.3 °C |
| GATCCACGAAAGTGATC (((.(((....)))))) | -21.4 kcal/mol | 41.3 °C |
| GAGCTTGGAAACAAACTC (((.(((....))).))) | -23.9 kcal/mol | 35.8 °C |
| CTACTGAAAAGTAG (((((....))))) | -13.5 kcal/mol | 44.3 °C |
| GGCACGCCGAAAGGCGCC (((..(((....)))))) | -6.45 kcal/mol | 40.3 °C |
| GGTATGGGAAACCACACC (((.(((....))).))) | -27 kcal/mol | 38.6 °C |
| GCTACGCGAAAGCGCAGC (((.(((....))).))) | -32.5 kcal/mol | 55.7 °C |
| GATCGATAGCTCGATC ((((((....)))))) | -41.9 kcal/mol | 49.6 °C |
| GGGTTGGGAAACCAACCC (((((((....))))))) | -32.3 kcal/mol | 69.3 °C |
| GTAGCGGGAAACCGTTAC (((.(((....))).))) | -30.2 kcal/mol | 47.8 °C |
| GCTTCCCGAAAGGGTAGC (((.(((....))).))) | -33.9 kcal/mol | 56.4 °C |
| GAAGGGCGAAAGCCTTTC (((.(((....))).))) | -17.9 kcal/mol | 49.4 °C |
| GATCGCTCAAGCGATC ((((((....)))))) | -43.6 kcal/mol | 68 °C |
| GCAAGGGAAACCTTGC ((((((....)))))) | -37.9 kcal/mol | 60.1 °C |
| GCGGCCGAAAGGCGACGC ((((((....)))..))) | -17.2 kcal/mol | 65.9 °C |
| GATCTTTATGAAGATC ((((((....)))))) | -36.5 kcal/mol | 44.9 °C |
| GTCTGTGGAAACACAGGC (.(((((....))))).) | -32.4 kcal/mol | 53.7 °C |
| GGAGTCGAAAGACCGTCC ((((((....)))..))) | -12.7 kcal/mol | 32.2 °C |
| GCACTCGAAAGAGATTGC ((((((....)))..))) | -15.2 kcal/mol | 34.2 °C |
